The M2OR odorant receptor database
Positions count from the first letter of the chain named.

Assays:
Conditions in all cases: stereoisomer not certain
OR10R2 (Homo sapiens) = molecular target: T1, OR10R2 (Homo sapiens) (UniProt Q8NGX6)
T1 sequence (whole entry): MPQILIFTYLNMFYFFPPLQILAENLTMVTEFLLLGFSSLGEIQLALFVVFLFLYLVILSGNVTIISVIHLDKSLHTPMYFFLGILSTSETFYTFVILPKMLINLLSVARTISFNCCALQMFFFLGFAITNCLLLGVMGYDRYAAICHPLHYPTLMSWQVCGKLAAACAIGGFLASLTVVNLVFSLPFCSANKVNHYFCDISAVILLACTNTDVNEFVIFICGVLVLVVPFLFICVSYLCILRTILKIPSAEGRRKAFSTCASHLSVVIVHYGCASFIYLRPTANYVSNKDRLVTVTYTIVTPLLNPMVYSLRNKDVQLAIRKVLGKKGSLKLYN
In short: (§1)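 Whether a receptor–molecule pair is responsive (active) rests on the original authors' judgment that its measured signal was statistically different from baseline. Pairs without that judgment are non-responsive (inactive). Sources used varied assay methods, commonly transient luciferase assays in mammalian cell lines.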

OR10S1 (Homo sapiens) = molecular target: T2, OR10S1 (Homo sapiens) (UniProt Q8NGN2)
T2 sequence (whole entry): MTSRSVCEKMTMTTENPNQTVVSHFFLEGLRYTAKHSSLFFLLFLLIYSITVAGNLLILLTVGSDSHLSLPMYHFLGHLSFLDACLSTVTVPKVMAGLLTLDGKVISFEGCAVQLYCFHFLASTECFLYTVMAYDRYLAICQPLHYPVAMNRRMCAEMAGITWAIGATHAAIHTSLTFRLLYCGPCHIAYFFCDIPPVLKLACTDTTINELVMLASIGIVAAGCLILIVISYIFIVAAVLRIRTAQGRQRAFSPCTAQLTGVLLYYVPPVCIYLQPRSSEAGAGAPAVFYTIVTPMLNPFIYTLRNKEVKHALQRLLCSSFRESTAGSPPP
In short: as §1

OR10T2 (Homo sapiens) = molecular target: T3, OR10T2 (Homo sapiens) (UniProt Q8NGX3)
T3 sequence (whole entry): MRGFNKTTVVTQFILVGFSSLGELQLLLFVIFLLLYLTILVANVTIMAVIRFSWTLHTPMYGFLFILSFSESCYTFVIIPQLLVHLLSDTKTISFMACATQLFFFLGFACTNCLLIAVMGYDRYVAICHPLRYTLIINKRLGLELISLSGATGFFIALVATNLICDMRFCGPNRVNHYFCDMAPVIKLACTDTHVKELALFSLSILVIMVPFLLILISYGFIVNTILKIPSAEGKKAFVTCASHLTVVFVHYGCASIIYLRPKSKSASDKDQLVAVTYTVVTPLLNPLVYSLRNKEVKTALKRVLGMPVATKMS
In short: as §1

OR10V1 (Homo sapiens) = molecular target: T4, OR10V1 (Homo sapiens) (UniProt Q8NGI7)
T4 sequence (whole entry): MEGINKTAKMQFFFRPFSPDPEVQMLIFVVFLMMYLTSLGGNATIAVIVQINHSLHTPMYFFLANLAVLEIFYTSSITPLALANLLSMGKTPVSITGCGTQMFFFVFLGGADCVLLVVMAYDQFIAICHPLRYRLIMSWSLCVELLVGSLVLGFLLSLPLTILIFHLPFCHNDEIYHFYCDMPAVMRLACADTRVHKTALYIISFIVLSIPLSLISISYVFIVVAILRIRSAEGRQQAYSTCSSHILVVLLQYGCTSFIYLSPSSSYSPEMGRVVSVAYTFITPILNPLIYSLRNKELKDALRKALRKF
In short: as §1

OR10W1 (Homo sapiens) = molecular target: T5, OR10W1 (Homo sapiens) (UniProt Q8NGF6)
T5 sequence (whole entry): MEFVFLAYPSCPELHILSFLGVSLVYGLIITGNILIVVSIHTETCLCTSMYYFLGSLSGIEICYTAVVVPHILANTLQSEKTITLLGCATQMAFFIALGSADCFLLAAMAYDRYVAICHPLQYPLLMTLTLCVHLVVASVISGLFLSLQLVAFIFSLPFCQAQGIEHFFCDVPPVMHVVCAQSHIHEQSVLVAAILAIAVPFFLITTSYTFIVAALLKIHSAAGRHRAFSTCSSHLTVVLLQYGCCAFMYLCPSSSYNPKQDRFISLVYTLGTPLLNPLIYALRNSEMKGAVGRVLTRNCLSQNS
In short: as §1

OR10X1 (Homo sapiens) = molecular target: T6, OR10X1 (Homo sapiens) (UniProt Q8NGY0)
T6 sequence (whole entry): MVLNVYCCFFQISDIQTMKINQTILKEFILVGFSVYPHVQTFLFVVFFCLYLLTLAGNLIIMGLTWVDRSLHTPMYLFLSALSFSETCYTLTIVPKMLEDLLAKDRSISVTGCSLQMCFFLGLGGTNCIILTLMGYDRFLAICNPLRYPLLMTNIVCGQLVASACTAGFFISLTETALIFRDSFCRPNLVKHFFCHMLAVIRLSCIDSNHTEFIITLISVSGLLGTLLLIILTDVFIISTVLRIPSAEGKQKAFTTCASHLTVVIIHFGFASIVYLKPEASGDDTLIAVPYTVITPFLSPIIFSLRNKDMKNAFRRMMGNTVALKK
In short: as §1

OR10Z1 (Homo sapiens) = molecular target: T7, OR10Z1 (Homo sapiens) (UniProt Q8NGY1)
T7 sequence (whole entry): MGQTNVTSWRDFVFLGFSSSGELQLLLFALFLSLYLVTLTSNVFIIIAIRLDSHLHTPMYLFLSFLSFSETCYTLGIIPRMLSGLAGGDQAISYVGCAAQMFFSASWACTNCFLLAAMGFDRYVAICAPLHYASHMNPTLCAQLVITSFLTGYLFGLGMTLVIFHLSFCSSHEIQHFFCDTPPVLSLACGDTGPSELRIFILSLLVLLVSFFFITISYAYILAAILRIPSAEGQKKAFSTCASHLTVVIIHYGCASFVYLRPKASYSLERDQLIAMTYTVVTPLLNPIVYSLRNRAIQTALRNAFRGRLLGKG
In short: as §1

OR11A1 (Homo sapiens) = molecular target: T8, OR11A1 (Homo sapiens) (UniProt Q9GZK7)
T8 sequence (whole entry): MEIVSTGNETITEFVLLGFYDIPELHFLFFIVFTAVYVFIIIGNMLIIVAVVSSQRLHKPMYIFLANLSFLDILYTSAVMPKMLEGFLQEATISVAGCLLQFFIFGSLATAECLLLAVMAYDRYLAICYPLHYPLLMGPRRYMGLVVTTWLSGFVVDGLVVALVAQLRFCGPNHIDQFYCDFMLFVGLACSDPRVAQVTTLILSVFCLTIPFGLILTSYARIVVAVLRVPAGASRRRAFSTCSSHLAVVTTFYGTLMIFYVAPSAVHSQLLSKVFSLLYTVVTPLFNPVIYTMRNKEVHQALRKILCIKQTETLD
In short: as §1

OR11G2 (Homo sapiens) = molecular target: T9, OR11G2 (Homo sapiens) (UniProt Q8NGC1)
T9 sequence (whole entry): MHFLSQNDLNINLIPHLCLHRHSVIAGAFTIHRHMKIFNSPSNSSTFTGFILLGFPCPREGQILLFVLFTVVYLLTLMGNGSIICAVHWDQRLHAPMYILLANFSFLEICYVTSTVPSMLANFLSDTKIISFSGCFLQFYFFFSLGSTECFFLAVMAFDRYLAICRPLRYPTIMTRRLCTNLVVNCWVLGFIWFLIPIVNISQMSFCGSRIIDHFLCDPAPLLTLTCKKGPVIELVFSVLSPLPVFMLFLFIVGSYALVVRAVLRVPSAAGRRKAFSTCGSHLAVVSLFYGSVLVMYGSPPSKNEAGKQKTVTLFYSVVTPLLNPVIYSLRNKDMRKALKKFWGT
In short: as §1

OR11H1 (Homo sapiens) = molecular target: T10, OR11H1 (Homo sapiens) (UniProt Q8NG94)
T10 sequence (whole entry): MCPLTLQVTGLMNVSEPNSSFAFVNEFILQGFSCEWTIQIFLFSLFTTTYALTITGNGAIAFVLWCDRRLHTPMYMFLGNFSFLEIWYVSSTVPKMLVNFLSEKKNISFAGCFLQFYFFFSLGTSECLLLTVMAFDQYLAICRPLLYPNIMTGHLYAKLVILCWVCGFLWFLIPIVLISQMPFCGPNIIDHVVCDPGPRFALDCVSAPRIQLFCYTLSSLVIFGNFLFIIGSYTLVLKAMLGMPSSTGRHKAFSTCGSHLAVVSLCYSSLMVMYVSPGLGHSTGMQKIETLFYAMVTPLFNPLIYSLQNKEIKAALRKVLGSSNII
In short: as §1

OR11H12 (Homo sapiens) = molecular target: T11, OR11H12 (Homo sapiens) (UniProt B2RN74)
T11 sequence (whole entry): T10 sequence (whole entry) with S33T, R68W, Y156C, M240V
In short: as §1

OR11H2 (Homo sapiens) = molecular target: T12, OR11H2 (Homo sapiens) (UniProt Q8NH07)
T12 sequence (whole entry): T10 sequence (whole entry) with Q7H, T49I, M181K, R199L, M240V, S269P
In short: as §1

OR11H4 (Homo sapiens) = molecular target: T13, OR11H4 (Homo sapiens) (UniProt Q8NGC9)
T13 sequence (whole entry): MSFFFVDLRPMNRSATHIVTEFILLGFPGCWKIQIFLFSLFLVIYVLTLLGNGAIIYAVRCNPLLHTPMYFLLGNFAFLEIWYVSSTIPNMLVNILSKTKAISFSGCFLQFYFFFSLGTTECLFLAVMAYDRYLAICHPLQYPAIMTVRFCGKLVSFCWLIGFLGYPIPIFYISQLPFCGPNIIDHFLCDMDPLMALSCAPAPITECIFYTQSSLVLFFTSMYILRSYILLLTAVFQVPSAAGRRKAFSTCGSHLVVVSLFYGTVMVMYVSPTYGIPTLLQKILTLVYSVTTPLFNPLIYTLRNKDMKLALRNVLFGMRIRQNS
In short: as §1

OR11H6 (Homo sapiens) = molecular target: T14, OR11H6 (Homo sapiens) (UniProt Q8NGC7)
T14 sequence (whole entry): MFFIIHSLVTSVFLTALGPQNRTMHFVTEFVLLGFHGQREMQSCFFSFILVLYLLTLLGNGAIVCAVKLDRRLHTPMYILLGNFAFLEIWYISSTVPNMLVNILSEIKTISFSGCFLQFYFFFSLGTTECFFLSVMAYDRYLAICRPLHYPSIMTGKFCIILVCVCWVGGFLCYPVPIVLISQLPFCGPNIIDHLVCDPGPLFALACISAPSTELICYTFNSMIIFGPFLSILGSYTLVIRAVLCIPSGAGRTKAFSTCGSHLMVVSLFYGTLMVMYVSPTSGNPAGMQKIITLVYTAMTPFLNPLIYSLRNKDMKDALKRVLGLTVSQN
In short: as §1

OR11L1 (Homo sapiens) = molecular target: T15, OR11L1 (Homo sapiens) (UniProt Q8NGX0)
T15 sequence (whole entry): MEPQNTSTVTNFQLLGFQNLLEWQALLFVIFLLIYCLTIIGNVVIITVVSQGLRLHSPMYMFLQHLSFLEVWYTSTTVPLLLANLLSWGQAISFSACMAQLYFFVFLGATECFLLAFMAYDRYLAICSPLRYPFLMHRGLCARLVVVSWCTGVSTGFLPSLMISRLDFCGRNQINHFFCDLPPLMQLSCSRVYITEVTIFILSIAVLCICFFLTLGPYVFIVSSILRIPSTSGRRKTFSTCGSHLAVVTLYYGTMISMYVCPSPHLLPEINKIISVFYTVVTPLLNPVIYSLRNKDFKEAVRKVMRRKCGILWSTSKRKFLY
In short: as §1

OR12D2 (Homo sapiens) = molecular target: T16, OR12D2 (Homo sapiens) (UniProt P58182)
T16 sequence (whole entry): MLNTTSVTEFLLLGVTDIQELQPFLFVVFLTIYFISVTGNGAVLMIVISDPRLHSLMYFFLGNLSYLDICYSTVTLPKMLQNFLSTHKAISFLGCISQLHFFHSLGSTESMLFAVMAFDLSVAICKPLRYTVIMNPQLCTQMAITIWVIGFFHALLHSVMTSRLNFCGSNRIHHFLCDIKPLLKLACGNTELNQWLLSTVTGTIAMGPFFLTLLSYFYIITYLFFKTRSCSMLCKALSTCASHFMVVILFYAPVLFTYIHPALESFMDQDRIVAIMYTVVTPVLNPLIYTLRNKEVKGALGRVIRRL
In short: as §1

OR12D3 (Homo sapiens) = molecular target: T17, OR12D3 (Homo sapiens) (UniProt Q9UGF7)
T17 sequence (whole entry): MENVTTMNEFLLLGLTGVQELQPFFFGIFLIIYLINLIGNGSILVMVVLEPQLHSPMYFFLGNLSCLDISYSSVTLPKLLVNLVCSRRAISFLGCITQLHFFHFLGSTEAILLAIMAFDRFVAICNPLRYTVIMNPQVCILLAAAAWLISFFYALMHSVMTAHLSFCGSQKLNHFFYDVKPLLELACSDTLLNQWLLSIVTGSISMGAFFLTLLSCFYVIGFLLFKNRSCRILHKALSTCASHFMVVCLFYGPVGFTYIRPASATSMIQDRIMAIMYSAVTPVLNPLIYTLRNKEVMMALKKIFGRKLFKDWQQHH
In short: as §1

OR13A1 (Homo sapiens) = molecular target: T18, OR13A1 (Homo sapiens) (UniProt Q8NGR1)
T18 sequence (whole entry): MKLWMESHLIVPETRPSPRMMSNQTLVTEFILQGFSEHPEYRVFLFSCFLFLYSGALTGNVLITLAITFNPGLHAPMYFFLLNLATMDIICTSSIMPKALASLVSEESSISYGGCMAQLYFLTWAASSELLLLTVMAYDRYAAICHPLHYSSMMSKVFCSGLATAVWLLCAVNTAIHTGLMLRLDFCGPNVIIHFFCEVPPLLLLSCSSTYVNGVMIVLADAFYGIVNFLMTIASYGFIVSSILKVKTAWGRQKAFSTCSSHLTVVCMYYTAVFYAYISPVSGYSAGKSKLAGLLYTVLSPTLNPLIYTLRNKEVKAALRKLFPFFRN
In short: as §1

Measured: odorant receptor agonist call;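 further: active if original authors judged signal statistically different from baseline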

CCC1OC(C)=C(O)C1=O (stereo not drawn)
inactive: all assays above
